Common to all, as to design: species or system Hepacivirus hominis
The target in test [1] is T1, NS3 (Hepatitis C virus, UniProt A3EZJ3). Put plainly: Inhibition constant for HCV NS3 protease substrate binding site.
For test [2], the target named is T1, NS3. Put plainly: Dissociation constant for HCV NS3 protease substrate binding site. The method, boiled down:
(§1)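 Uniformly 15N-labeled single-chain ns4a–ns3p, 0.2 mM, in 75 mM potassium phosphate pH 6.5, 20 mM DTT, 95/5% H2O/D2O, 0.015% sodium azide. Spectra were recorded with and without compound at several compound concentrations. KD and bound shift were fitted by nonlinear least squares to a single-site binding equation, with total compound and protein concentrations known.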

Test [3] deals with T1, NS3. Kind of test: Dissociation constant for HCV NS3 protease substrate binding site; protein precipitation at 1:2 compound [100 uM]/protein ratio. The method in brief:
as §1

Where “and” joins values, the source holds several entries; their conditions need not be identical. Identical values can stand only once.

T1 sequence (A3EZJ3 whole entry): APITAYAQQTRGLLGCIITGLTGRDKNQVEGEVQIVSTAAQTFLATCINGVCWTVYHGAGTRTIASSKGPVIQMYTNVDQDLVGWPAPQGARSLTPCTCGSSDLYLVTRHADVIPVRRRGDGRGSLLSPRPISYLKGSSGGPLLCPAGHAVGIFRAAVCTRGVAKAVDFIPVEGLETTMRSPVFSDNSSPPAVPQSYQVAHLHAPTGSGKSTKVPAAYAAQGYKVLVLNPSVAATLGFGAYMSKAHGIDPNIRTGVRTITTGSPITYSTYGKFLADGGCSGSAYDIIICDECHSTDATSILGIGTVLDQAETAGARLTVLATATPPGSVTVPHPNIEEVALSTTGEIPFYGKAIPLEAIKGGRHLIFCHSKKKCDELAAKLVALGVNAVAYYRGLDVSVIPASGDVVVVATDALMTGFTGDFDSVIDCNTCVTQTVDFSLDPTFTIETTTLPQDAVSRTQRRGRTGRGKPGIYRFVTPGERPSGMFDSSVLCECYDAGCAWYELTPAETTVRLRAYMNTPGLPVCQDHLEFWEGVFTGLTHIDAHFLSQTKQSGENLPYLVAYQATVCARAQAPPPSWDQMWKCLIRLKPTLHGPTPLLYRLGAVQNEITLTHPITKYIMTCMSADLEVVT

On to `CC(C)(C)OC(=O)c1ccccc1C(=O)c1ccc(OCCCOC(=O)N[C@@H](Cc2cc(I)c(O)c(I)c2)C(=O)OC(C)(C)C)cc1`, for which, in test [1], the Ki (usually a measure of affinity in units of concentration, obtained from inhibition or displacement) worked out at 1 µM. This lies in the single-digit micromolar range. As to `O=C(O)c1cc2cc(Br)ccc2[nH]1`, the Kd (as a rule, the concentration at which binding is half-saturated) in test [2] (read-out: Kd) is 200 µM.

For `O=C(O)c1cc2ccc(Cl)cc2[nH]1`, in test [2] (read-out: Kd), the Kd was 400 µM.

Take `Cc1ccc2[nH]c(C(=O)O)cc2c1`: the equilibrium dissociation constant (Kd) in test [2] (read-out: Kd) worked out at 1200 µM.

For the compound `COc1ccc2[nH]c(C(=O)O)cc2c1`, the Kd in test [2] (read-out: Kd) stood at 4000 µM. Same read-out and setting: to `COc1ccc(C(=O)c2ccc[nH]2)cc1` belongs over 20 µM. The same measure, in the same setting: the result for `COc1ccc(NC(=O)c2ccccc2C(=O)O)cc1` reads 22000 µM. Still for that read-out and setting: to `COC(=O)[C@H](N)Cc1cc(I)c(O)c(I)c1` belongs over 2500 µM.

With `O=C(O)c1ccccc1Oc1ccc(Cl)cc1`, the Kd in test [2] (read-out: Kd) was determined as 7000 µM. Still for that read-out and setting: the result for `Nc1ccc(CC(C(=O)O)c2ccccc2)cc1` (configuration not stated) reads over 8000 µM; that for `Cc1ccc(N)cc1NC(=O)c1ccc(N)cc1`, 100000 µM.

With `CC(C)(C)OC(=O)N[C@H](Cc1cc(I)c(O)c(I)c1)C(=O)O`, the inhibition constant Ki in test [1] came to 260 µM. Besides, the Kd entry in test [2] is recorded as “Active”. `O=C(O)C(Cc1cc(I)c(O)c(I)c1)c1ccc(-c2ccccc2)cc1` (configuration not stated): the Kd entry in test [3] is on record as “No Delta CS”. Take `COC(=O)c1cccc(C(=O)c2ccc(Cl)cc2)c1C(=O)O`: in test [2] (read-out: Kd), the Kd was over 10000 µM. `Cc1ccc(S(=O)(=O)NNC(=S)c2ccccc2)cc1` yielded a Ki in test [1] of 650 µM. In the case of `O=C(O)COc1c(I)cc(CC(C(=O)O)c2ccccc2)cc1I` (configuration not stated), in test [2] (read-out: Kd), the Kd was over 8000 µM. Still for that read-out and setting: to `O=C(O)c1cc2ccccc2s1` belongs 1700 µM; to `O=C(O)c1cc2c(Cl)cccc2[nH]1`, 800 µM.

`CC(C)c1ccc(C(Cc2cc(I)c(O)c(I)c2)C(=O)O)cc1` (configuration not stated): the Kd entry in test [3] was “No Delta CS”. `O=C(O)C(Cc1cc(I)c(O)c(I)c1)c1ccc2ccccc2c1` (configuration not stated): the Kd entry in test [3] was “No Delta CS”. Regarding `Nc1ccc(C(=O)c2ccccc2)cc1`, in test [2] (read-out: Kd), the Kd was > 30 µM and ~20 µM. Still for that read-out and setting: to `CC(=O)c1ccc(OCCC(=O)O)cc1` belongs over 20000 µM; to `CON(C)C(=O)Nc1ccc(O)c(C(F)(F)F)c1`, 8000 µM. Same read-out and setting: to `COc1ccc(NC(=O)C(C)(C)C)cc1` belongs over 100 µM; to `O=C(O)c1ccccc1C(=O)c1ccc(C(F)(F)F)cc1`, 4000 µM. On the same count and under the same terms, the result for `Nc1ccc(C(=O)c2cccnc2N)cc1` reads 70000 µM; that for `Cn1c(C(=O)O)cc2ccccc21`, 8100 µM.

Consider `O=C(O)c1cc2cc(Cl)ccc2o1`, for which the Kd in test [2] (read-out: Kd) amounted to 2200 µM. In the case of `O=C(/C=N/O)Nc1ccc(C(=O)O)cc1`, in test [2] (read-out: Kd), the Kd was over 250 µM.

On to `O=C(O)c1cc2cccc(Cl)c2[nH]1`, for which, in test [2] (read-out: Kd), the Kd turned out to be 1400 µM. In the case of `O=C(CCCl)Nc1ccc(O)cc1`, the Kd in test [2] (read-out: Kd) came to 55000 µM. `CCOC(=O)C(Cc1cc(I)c(O)c(I)c1)c1ccccc1` (configuration not stated): the dissociation constant (Kd) result in test [2] is reported as “Not Active”. For `Nc1ccc(C(=O)Nc2ccc(Cl)c(N)c2)cc1`, the Kd in test [2] (read-out: Kd) was 20000 µM.

Take `O=C(O)CCCc1cc(I)c(O)c(I)c1`: the Ki in test [1] was 180 µM. Also, the Kd in test [2] (read-out: Kd) turned out to be 140 µM.

As for `COc1ccc(N)cc1NC(=O)c1ccc(N)cc1`, the Kd in test [2] (read-out: Kd) is over 20000 µM.

For `O=C(O)C(Cc1cc(Br)c(O)c(Br)c1)c1ccccc1` (configuration not stated), the Kd in test [2] (read-out: Kd) was over 8000 µM.

As for `O=C(O)Cc1ccccc1C(=O)c1ccc(Cl)cc1`, the Kd in test [2] (read-out: Kd) stood at 4000 µM.

Turning to `Nc1ccc(C(=O)c2ccc(N)cc2)cc1`, the Kd in test [2] (read-out: Kd) was over 20000 µM. The same measure, in the same setting: to `CN(C)C(=O)c1cccc(C(=O)c2ccc(Cl)cc2)c1C(=O)O` belongs over 10000 µM.

For `O=C(O)c1ccccc1C(=O)c1ccc(Cl)cc1`, the Kd in test [2] (read-out: Kd) is about 3 µM. The same measure, in the same setting: the result for `O=C(O)c1ccc(O)cc1C(=O)c1ccc(O)cc1` reads over 10000 µM; that for `COc1ccc(NC(=O)C(C)C)cc1`, 70000 µM; that for `O=C(O)c1ccccc1C(=O)c1ccc(F)cc1`, about 4000 µM. `O=C(O)CC(c1ccccc1)c1cc(I)c(O)c(I)c1` (configuration not stated): the affinity in test [1] corresponds to a Ki of 100 µM. Besides, the Kd in test [2] (read-out: Kd) is 40 µM. Consider `O=C(O)C(Cc1ccc(O)cc1)c1ccccc1` (configuration not stated), for which the Kd in test [2] (read-out: Kd) was over 8000 µM. Still for that read-out and setting: to `Nc1cc(O)nc(-c2cc(I)c(O)c(I)c2)n1` belongs about 230 µM; to `COc1ccc(C(=O)C2CC2)cc1`, over 20000 µM; to `COc1ccc(NC(=O)CCC(=O)O)cc1`, over 110000 µM. The same measure, in the same setting: to `CN(C)C(=O)Nc1ccc(O)c(C(F)(F)F)c1` belongs 12000 µM.

Regarding `O=C(O)CCCc1ccc(C(=O)c2ccccc2C(=O)O)cc1`, in test [2] (read-out: Kd), the Kd came out at 40000 µM. For `O=C(N[C@@H](Cc1cc(I)c(O)c(I)c1)C(=O)O)OCCCOc1ccc(C(=O)c2ccccc2C(=O)O)cc1`, in test [1], the affinity corresponds to a Ki of 0.8 µM. On to `O=C(O)CCc1cc(I)c(O)c(I)c1`, for which affinity in test [1] was put at a Ki of 80 µM. In test [2] (read-out: Kd), the Kd stood at 90 µM. Regarding `COc1ccc(C(=O)c2ccccc2C(=O)O)cc1`, the Kd in test [2] (read-out: Kd) amounted to 1000 µM. Same read-out and setting: to `CC(C)C(=O)Nc1ccc(O)cc1` belongs 17000 µM. On the same count and under the same terms, to `Cc1ccc(C(=O)c2ccccc2C(=O)O)cc1` belongs 1600 µM. On the same count and under the same terms, to `CC1(C(=O)Nc2ccc(O)cc2)CC1` belongs 8400 µM; to `CC(C)C(=O)Nc1ccc(O)c(C(F)(F)F)c1`, 8000 µM. For `O=C(O)C(Cc1cc([N+](=O)[O-])c(O)c([N+](=O)[O-])c1)c1ccccc1` (configuration not stated), the Kd in test [2] (read-out: Kd) was over 8000 µM. As to `O=C(O)c1cc(I)c(O)c(I)c1`, the inhibition constant (Ki) in test [1] turned out to be 600 µM. For the same compound, the Kd in test [2] (read-out: Kd) was 420 µM. As to `O=C(O)c1cc2cccc(Br)c2[nH]1`, the dissociation constant Kd in test [2] (read-out: Kd) turned out to be 1000 µM.

For `Oc1c(I)cc(CCc2ccncc2)cc1I`, the Kd result in test [2] is on record as “Not Active”. As to `O=C(O)c1ccccc1Cc1ccc(O)cc1`, the Kd in test [2] (read-out: Kd) is over 7000 µM. As to `O=C(c1ccc(Cl)cc1)c1cccc(Cl)c1C(=O)O`, in test [2], the dissociation constant (Kd) entry is on record as “Insoluble”. As to `COc1ccc(NC(=O)C2(C)CC2)cc1`, the Kd in test [2] (read-out: Kd) is over 60000 µM. In turn, `CC(=O)N[C@H](Cc1cc(I)c(O)c(I)c1)C(=O)O` yielded a Ki in test [1] of 210 µM. Further, the Kd result in test [2] is given as “Active”. Take `COc1ccc2sc(C(=O)O)cc2c1`: the Kd in test [2] (read-out: Kd) amounted to 8000 µM. The same measure, in the same setting: to `COc1ccc(CC(C(=O)O)c2ccccc2)cc1` (configuration not stated) belongs over 8000 µM; to `O=C(O)c1ccccc1C(=O)c1cccc(Cl)c1`, over 10000 µM; to `Cc1ccc(NC(=O)c2ccc(N)cc2)c(N)c1`, over 20000 µM. Same read-out and setting: to `O=C(O)c1cc2ccccc2o1` belongs 6400 µM.

Turning to `CC(C)(C)OC(=O)N[C@@H](Cc1cc(I)c(O)c(I)c1)C(=O)O`, the affinity in test [1], expressed as Ki, was 310 µM. Further, in test [2], the Kd result is reported as “Active”.

For `O=C(O)C(F)(F)C(F)(F)C(=O)O`, the Kd in test [2] (read-out: Kd) is about 5.2 µM. For the compound `COc1c(I)cc(CC(C(=O)O)c2ccccc2)cc1I` (configuration not stated), in test [2] (read-out: Kd), the Kd is over 1600 µM. For `c1ccc2c(c1)NC1SCCCN21` (configuration not stated), the Kd in test [2] (read-out: Kd) is about 1.9 µM.

For `O=C(O)c1ccccc1C(=O)c1ccc(O)cc1`, the Kd in test [2] (read-out: Kd) is 1600 µM.

With `CC(=O)c1ccc(OCC(=O)O)cc1`, the Kd in test [2] (read-out: Kd) is over 20000 µM.

Consider `Cc1ccc(C(=O)O)c(C(=O)c2ccc(O)cc2)c1`, for which the equilibrium dissociation constant (Kd) in test [2] (read-out: Kd) is over 5000 µM. On to `COc1ccc(C(=O)c2cc(OC)ccc2C(=O)O)cc1`, for which, in test [2], the Kd result is recorded as “Insoluble”. On to `O=C(O)c1cc(Br)ccc1C(=O)c1ccc(O)cc1`, for which, in test [2] (read-out: Kd), the dissociation constant (Kd) was over 600 µM. With `CC1(C(=O)Nc2ccc(O)c(C(F)(F)F)c2)CC1`, in test [2] (read-out: Kd), the Kd is 690 µM. Consider `CNC(=O)Nc1ccc(C(=O)O)cc1`, for which the Kd in test [2] (read-out: Kd) was over 210000 µM. On the same count and under the same terms, the result for `O=C(O)c1ccccc1Cc1ccc(Cl)cc1` reads over 7000 µM.

`O=C(O)c1ccccc1Oc1ccc(F)cc1`: the Kd in test [2] (read-out: Kd) was 7000 µM.

Consider `O=C(O)c1cc2cc(Cl)ccc2[nH]1` [5-CHLOROINDOLE-2-CARBOXYLIC ACID], for which, in test [2] (read-out: Kd), the Kd amounted to 300 µM.

Regarding `O=C(O)c1cc2cc(F)ccc2[nH]1` [5-FLUOROINDOLE-2-CARBOXYLIC ACID], the Kd in test [2] (read-out: Kd) is 2.9 µM.

For `Nc1ccc(C(=O)O)cc1` [AMINOBENZOIC ACID], in test [2] (read-out: Kd), the Kd is over 40000 µM.

As for `O=C(O)c1cc2ccccc2[nH]1` [INDOLE-2-CARBOXYLIC ACID], in test [2] (read-out: Kd), the Kd is 12000 µM. In turn, `O=C(O)C(Cc1cc(I)c(O)c(I)c1)c1ccccc1` (configuration not stated) [IODOALPHIONIC ACID] showed a Ki in test [1] of 140 µM. For the same compound, the equilibrium dissociation constant (Kd) in test [2] (read-out: Kd) turned out to be 110 µM. Take `CCC(=O)Nc1ccc(O)cc1` [PARAPROPAMOL]: the dissociation constant (Kd) in test [2] (read-out: Kd) came to 34000 µM.
